Assay results collected from several papers.
Each line is one published result; the experiments were not run side by side.
Observed: cell growth or viability

Compound | cell line | test | conditions | quantity | value
COc1cccc2c1C(=O)c1c(O)c3c(c(O)c1C2=O)C[C@@](O)(C(=O)CO)C[C@@H]3O[C@H]1C[C@H](N)[C@H](O)[C@H](C)O1 | MRC5 | MTT | 75 h | IC50 | 2.7 µM
COc1cc(C(=O)c2nc(-c3cccc4[nH]ccc34)c(C)[nH]2)cc(OC)c1OC | A-375 | MTS | 72 h | IC50 | 0.0161 µM
O=C(Nc1ccc(Oc2nc3ccccc3n3cnnc23)cc1)Nc1cccc(Cl)c1 | MDA-MB-231 | MTT | 3.125 µM, 24 h | viability | 100%
O=C(Nc1ccccc1/N=c1\cc(-c2ccc3c(c2)OCO3)oc2ccccc12)N1CCNCC1 | MDA-MB-231 | CCK-8 | 1 µM | inhibition | 2.22%
COc1cc(C(=O)c2nc(-c3ccnc4[nH]ccc34)c[nH]2)cc(OC)c1OC | A-375 | MTS | 72 h | IC50 | 0.0285 µM
O=C(NN=Cc1ccc([N+](=O)[O-])s1)C1CC(=O)N(c2ccc(F)cc2F)C1 (stereo not drawn) | A-375 | MTT | 100 µM, 72 h | viability | 4.41%
COc1cccc(NC(=O)Nc2ccc(Oc3nc4ccccc4n4cnnc34)cc2)c1 | MDA-MB-231 | MTT | 100 µM, 24 h | viability | 24.6%
COc1cc(C(=O)c2nc(-c3cccc4[nH]nnc34)c[nH]2)cc(OC)c1OC | A-375 | MTS | 72 h | IC50 | 0.0632 µM
CN(C)c1ccc(Nc2nc(-c3ccncc3)nc3c2CC(N)CC3)cc1 (stereo not drawn) | A-375 | MTT |  | IC50 | 12.6 µM
O=C(Nc1ccccc1)Nc1ccc(Oc2nc3ccccc3n3cnnc23)cc1 | MDA-MB-231 | MTT | 100 µM, 24 h | viability | 41.6%
C[C@H](N)C(=O)Nc1ccccc1/N=c1\cc(-c2ccc3c(c2)OCCO3)oc2c([N+](=O)[O-])cccc12 | MDA-MB-231 | CCK-8 | 1 µM | inhibition | -3.63%
C[C@H]1CNCCN1c1nccc(-c2noc3c2CCC[C@@]32CCCc3sc(N)c(C#N)c32)n1 | A-375 |  | 5 days | EC50 | 5.01 µM
NCCCCC(=O)Nc1ccccc1/N=c1\cc(-c2ccc3c(c2)OCO3)oc2ccccc12 | MDA-MB-231 | CCK-8 | 1 µM | inhibition | -5.88%
O=c1[nH]cc(F)c(=O)[nH]1 | C32 | SRB | 72 h | IC50 | 0.59 µg/mL
COc1ccc2/c(=N/c3ccccc3NC(=O)[C@@H](N)C(C)(C)C)cc(-c3ccc4c(c3)OCCO4)oc2c1 | MDA-MB-231 | CCK-8 | 1 µM | inhibition | 6.88%
Cc1nc(Nc2ncc(C(=O)Nc3c(C)cccc3Cl)s2)cc(N2CC[C@H](O)C2)n1 | L-82 | ATP luminescence | 72 h | IC50 | > 10 µM
COc1ccc2/c(=N/c3ccccc3NC(=O)CN)cc(-c3ccc4c(c3)OCCO4)oc2c1 | MDA-MB-231 | CCK-8 | 1 µM | inhibition | 12.6%
CNC(=O)c1cc(Oc2ccc(NC(=O)Nc3ccc(Cl)c(C(F)(F)F)c3)cc2)ccn1 | MDA-MB-231 | MTT | 3.125 µM, 24 h | viability | 70.2%
NCCCC(=O)Nc1ccccc1/N=c1\cc(-c2ccc3c(c2)OCO3)oc2ccccc12 | MDA-MB-231 | CCK-8 | 1 µM | inhibition | 8.02%
COc1cc(C(=O)c2nc(-c3ccc4cc[nH]c4c3)c[nH]2)cc(OC)c1OC | A-375 | MTS | 72 h | IC50 | 0.0199 µM
NCCC(=O)Nc1ccccc1/N=c1\cc(-c2ccc3nc(N)oc3c2)oc2cc(O)ccc12 | MDA-MB-231 | CCK-8 | 1 µM | inhibition | 22%
O=C(Nc1ccc(Cl)cc1)Nc1ccc(Oc2nc3ccccc3n3cnnc23)cc1 | MDA-MB-231 | MTT | 50 µM, 24 h | viability | 56.4%
COc1cc(C(=O)c2nc(-c3cccc4[nH]ccc34)cs2)cc(OC)c1OC | A-375 | MTS | 72 h | IC50 | 0.0056 µM
Oc1cccc(-c2nc(N3CCOCC3)c3oc4ncccc4c3n2)c1 | MDA-MB-231 | CCK-8 | 1 µM | inhibition | 18.8%
